The source made the active and inactive calls. The rule behind the calls is not given here.

Holding throughout (format): functional
One assay concerns DU-145. As to the kind of experiment: Cytotoxicity against human DU145 cells. Particulars: read-out: ED50 (the source's name). The gist of the method:
(§1)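 Sulforhodamine B assay after Rubinstein et al. Cells grown at 37 °C, humidified 5% CO2, in RPMI-1640 with 10% (v/v) FBS and 100 μg/mL kanamycin. Seeding density set per line to give final A562 of 1-2.5. Stocks in DMSO, final DMSO <1% (v/v). Two-day drug exposure, absorbance at 562 nm. ED50 (50% absorbance reduction vs untreated) interpolated from dose-response. Tests in duplicate.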

Another assay relates to LNCaP. As to the kind of experiment: Cytotoxicity against human LN-Cap cells. As to conditions: read-out: ED50 (the source's name). The method, boiled down:
as §1

The test system of a further assay is ZR-75-1. As to the kind of experiment: Cytotoxicity against human ZR751 cells. Particulars: for EC50: read-out: ED50 (the source's name). The gist of the method: as §1
The test system of assay [1] is KB-VIN. As to the kind of experiment: (§2) Cytotoxicity against human KB-VIN cells. The gist of the method:
as §1

Assay [2] deals with KB. As to the kind of experiment: Cytotoxicity against human KB cells. As to conditions: for EC50: read-out: ED50 (the source's name). The method, boiled down:
as §1

In another assay the test system is A549. As to the kind of experiment: Cytotoxicity against human A549 cells. Particulars: for EC50: read-out: ED50 (the source's name). The gist of the method: as §1
The next assay has as its system PC-3. As to the kind of experiment: Cytotoxicity against human PC3 cells. As to conditions: read-out: ED50 (the source's name). The method, boiled down: as §1
The next assay relates to 1A9. As to the kind of experiment: Cytotoxicity against human 1A9 cells. Particulars: for EC50: read-out: ED50 (the source's name). The method, boiled down: as §1
The subject of a further assay is HCT-8. As to the kind of experiment: Cytotoxicity against human HCT8 cells. Particulars: read-out: ED50 (the source's name). The method, boiled down:
as §1

Assay [3] is described as follows: as §2. Particulars: KBVIN, read-out: ED50 (the source's name). The gist of the method:
as §1

The test system of assay [4] is KB-VIN. As to the kind of experiment: (§3) Cytotoxicity against human KB-VIN cells by sulforhodamine B assay. The method, boiled down: as §1
Background: The SRB assay estimates cell density from bound dye.

Assay [5] deals with KB. As to the kind of experiment: Cytotoxicity against human KB cells by sulforhodamine B assay. Particulars: for EC50: read-out: ED50 (the source's name). The gist of the method: as §1
Assay [6] is described as follows: as §3. As to conditions: KBVIN, read-out: ED50 (the source's name). The gist of the method:
as §1

On to `COc1cc(/C=C/C(=O)c2ccccc2)ccc1OC(=O)[C@@]1(C)CC[C@]2(C)CC[C@]3(C)C(=CC(=O)[C@@H]4[C@@]5(C)CC[C@H](O)C(C)(C)[C@@H]5CC[C@]43C)[C@@H]2C1`, for which the EC50 with DU-145, in the assay on LNCaP, in the assay on A549, in the assay with PC-3, in the assay with 1A9 and with HCT-8 was over 14000 nM each time. Also, the outcome in the assay with ZR-75-1, with KB-VIN [1] and in the assay on KB [2] was inactive.

In the case of `COc1cccc2c1C(=O)c1c(O)c3c(c(O)c1C2=O)C[C@@](O)(C(=O)CO)C[C@@H]3O[C@H]1C[C@H](N)[C@H](O)[C@H](C)O1` [DOXORUBICIN], the EC50 with DU-145 is 150 nM; with LNCaP it was 40 nM; with ZR-75-1, 40 nM; in assay [3], 4970 nM; in the assay on KB [2], 100 nM; with A549, 180 nM. In addition, the EC50 in the assay on PC-3 was determined as 260 nM; with 1A9, 20 nM; in the assay with HCT-8 it was 1200 nM.

As to `CC1(C)[C@@H](O)CC[C@]2(C)[C@H]3C(=O)C=C4[C@@H]5C[C@@](C)(C(=O)O)CC[C@]5(C)CC[C@@]4(C)[C@]3(C)CC[C@@H]12` [ENOXOLONE], the EC50 (in the assay with DU-145; in the assay with LNCaP; in assay [3]; in the assay with KB [2]; with PC-3; in the assay on 1A9) was over 21000 nM throughout. Moreover, the EC50 with HCT-8 came out at 19500 nM. In addition, the result in the assay with ZR-75-1, in the assay on A549, in the assay with KB-VIN [4] and in the assay with KB [5] was inactive.

With `CCOc1cccc(/C=C/C(C)=O)c1OC(=O)[C@@]1(C)CC[C@]2(C)CC[C@]3(C)C(=CC(=O)[C@@H]4[C@@]5(C)CC[C@H](O)C(C)(C)[C@@H]5CC[C@]43C)[C@@H]2C1`, the EC50 in the assay on DU-145 was over 15000 nM; with LNCaP, 6800 nM; in the assay with ZR-75-1, 8800 nM; in [3] it was 13200 nM; with KB [2], 2900 nM; in the assay with A549, 3000 nM. Moreover, the values for the EC50 in the assay with PC-3, in the assay with 1A9 and with HCT-8 were 3500 nM, 1800 nM and 4900 nM, respectively.

As for `CCOc1cc(/C=C/C(C)=O)ccc1OC(=O)[C@@]1(C)CC[C@]2(C)CC[C@]3(C)C(=CC(=O)[C@@H]4[C@@]5(C)CC[C@H](O)C(C)(C)[C@@H]5CC[C@]43C)[C@@H]2C1`, the EC50 with DU-145 worked out at 5800 nM; in the assay on LNCaP, 1100 nM; in the assay on ZR-75-1 it was 5200 nM; in [3], 1700 nM; with KB [2], 1800 nM; with A549, 1700 nM. Also, the EC50 in the assay with PC-3 turned out to be 3300 nM; in the assay with 1A9 it was 1100 nM; with HCT-8, 2700 nM.

`COc1ccc(/C=C/C(=O)c2ccccc2)cc1OC(=O)[C@@]1(C)CC[C@]2(C)CC[C@]3(C)C(=CC(=O)[C@@H]4[C@@]5(C)CC[C@H](O)C(C)(C)[C@@H]5CC[C@]43C)[C@@H]2C1`: the EC50 in the assay on DU-145 was over 14000 nM; in the assay with LNCaP, 14100 nM; in the assay on PC-3, 14100 nM; with 1A9 it was over 14000 nM; in the assay on HCT-8, over 14000 nM. Also, the outcome in the assay with ZR-75-1, in the assay with KB-VIN [1], in the assay with KB [2] and in the assay with A549 was inactive.

Regarding `COc1cc(/C=C/C(C)=O)ccc1O` [DEHYDROZINGERONE], the EC50 is over 52000 nM in the assay on DU-145; 51000 nM in the assay with LNCaP; over 52000 nM in the assay with ZR-75-1; over 52000 nM in the assay with A549; over 52000 nM in the assay with PC-3; 33900 nM in the assay with 1A9. Besides, the EC50 in the assay with HCT-8 was over 52000 nM. Also, the outcome with KB-VIN [1], with KB [2], in the assay with KB-VIN [4] and with KB [5] was inactive.

On to `COc1cc(/C=C/C(C)=O)ccc1OC(=O)[C@]12CC[C@@H](C)[C@H](C)[C@H]1C1=CC[C@@H]3[C@@]4(C)CC[C@H](O)C(C)(C)[C@@H]4CC[C@@]3(C)[C@]1(C)CC2`, for which the outcome in the assay with KB-VIN [4] was inactive. In addition, the EC50 in the assay on KB [5] was found to be 10500 nM.

For `COc1cccc(/C=C/C(C)=O)c1OC(=O)[C@@]1(C)CC[C@]2(C)CC[C@]3(C)C(=CC(=O)[C@@H]4[C@@]5(C)CC[C@H](O)C(C)(C)[C@@H]5CC[C@]43C)[C@@H]2C1`, the EC50 in the assay with DU-145 stood at 3600 nM; with LNCaP, 2800 nM; in the assay with ZR-75-1 it was 3000 nM; in assay [3], 2800 nM; in the assay with KB [2], 800 nM; with A549 it was 2200 nM. In addition, the EC50 in the assay with PC-3 was 1100 nM; with 1A9 it was 800 nM; in the assay on HCT-8 it was 1900 nM.

As to `CC(=O)/C=C/c1cccc(F)c1OC(=O)[C@@]1(C)CC[C@]2(C)CC[C@]3(C)C(=CC(=O)[C@@H]4[C@@]5(C)CC[C@H](O)C(C)(C)[C@@H]5CC[C@]43C)[C@@H]2C1`, the EC50 with DU-145 came to 2700 nM; in the assay on LNCaP, 4400 nM; with ZR-75-1, 2700 nM; in assay [3], 8700 nM; with KB [2] it was 3000 nM; in the assay with A549 it was 3200 nM. The figures for the EC50 in the assay on PC-3, in the assay with 1A9 and in the assay on HCT-8 were 1600 nM, 1300 nM and 2200 nM, respectively.

For the molecule `COc1cccc(/C=C/C(=O)c2ccccc2)c1OC(=O)[C@@]1(C)CC[C@]2(C)CC[C@]3(C)C(=CC(=O)[C@@H]4[C@@]5(C)CC[C@H](O)C(C)(C)[C@@H]5CC[C@]43C)[C@@H]2C1`, the EC50 was over 14000 nM in the assay on DU-145; 14100 nM in the assay with LNCaP; over 14000 nM in the assay on ZR-75-1; 9900 nM in the assay on KB [2]; over 14000 nM in the assay with A549; 14100 nM in the assay with PC-3. The EC50 with 1A9 is 13300 nM; with HCT-8 it was over 14000 nM. The outcome in the assay with KB-VIN [1] was inactive.

For `CC1(C)CC[C@]2(C(=O)O)CC[C@]3(C)C(=CC[C@@H]4[C@@]5(C)CC[C@H](O)C(C)(C)[C@@H]5CC[C@]43C)[C@@H]2C1`, the outcome with KB-VIN [4] and in the assay with KB [5] was inactive.

For `COc1cc(/C=C/C(C)=O)ccc1OC(=O)[C@]12CCC(C)(C)C[C@H]1C1=CC[C@@H]3[C@@]4(C)CC[C@H](O)C(C)(C)[C@@H]4CC[C@@]3(C)[C@]1(C)CC2`, the result with KB-VIN [4] and in the assay with KB [5] was inactive.

For `COc1cc(/C=C/C(C)=O)ccc1OC(=O)[C@@]1(C)CC[C@]2(C)CC[C@]3(C)C(=CC(=O)[C@@H]4[C@@]5(C)CC[C@H](O)C(C)(C)[C@@H]5CC[C@]43C)[C@@H]2C1`, the EC50 in the assay on DU-145 stood at 3100 nM; with LNCaP, 600 nM; with ZR-75-1, 2800 nM; in assay [3], 2500 nM; in the assay on KB [2], 1600 nM; in the assay on A549 it was 2000 nM. For the same molecule, the EC50 in [6] is 2800 nM; in the assay on KB [5], 1700 nM; in the assay on PC-3, 1400 nM; in the assay on 1A9 it was 900 nM; in the assay with HCT-8, 1700 nM.

For `COc1ccc(/C=C/C(=O)c2ccccc2)c(OC(=O)[C@@]2(C)CC[C@]3(C)CC[C@]4(C)C(=CC(=O)[C@@H]5[C@@]6(C)CC[C@H](O)C(C)(C)[C@@H]6CC[C@]54C)[C@@H]3C2)c1`, the EC50 is 13000 nM in the assay with DU-145; over 14000 nM in the assay with LNCaP; over 14000 nM in assay [3]; over 14000 nM in the assay on KB [2]; over 14000 nM with PC-3; over 14000 nM in the assay on HCT-8. Further, the result with ZR-75-1, in the assay on A549 and in the assay on 1A9 was inactive.

In the case of `COc1ccc(/C=C/C(C)=O)c(OC(=O)[C@@]2(C)CC[C@]3(C)CC[C@]4(C)C(=CC(=O)[C@@H]5[C@@]6(C)CC[C@H](O)C(C)(C)[C@@H]6CC[C@]54C)[C@@H]3C2)c1`, the EC50 in the assay with DU-145 is over 15000 nM; with LNCaP it was 1900 nM; in the assay on ZR-75-1, over 15000 nM; in assay [3] it was over 15000 nM; with KB [2], 6200 nM; in the assay with A549 it was 15500 nM. Further, the EC50 was 7400 nM with PC-3, 5900 nM in the assay with 1A9 and 2600 nM with HCT-8.

Consider `C[C@H]1[C@H](C)CC[C@]2(C(=O)O)CC[C@]3(C)C(=CC[C@@H]4[C@@]5(C)CC[C@H](O)C(C)(C)[C@@H]5CC[C@]43C)[C@H]12` [URSOLIC ACID], for which the EC50 came out at 8100 nM in assay [6] and 8300 nM in the assay on KB [5].

In the case of `COc1ccc(/C=C/C(C)=O)cc1OC(=O)[C@@]1(C)CC[C@]2(C)CC[C@]3(C)C(=CC(=O)[C@@H]4[C@@]5(C)CC[C@H](O)C(C)(C)[C@@H]5CC[C@]43C)[C@@H]2C1`, the EC50 amounted to 9900 nM in the assay on DU-145; 6500 nM in the assay with LNCaP; 1900 nM in the assay with ZR-75-1; 1900 nM in assay [3]; 900 nM in the assay with KB [2]; 2800 nM in the assay on A549. Besides, the values for the EC50 in the assay with PC-3, with 1A9 and in the assay on HCT-8 were 2800 nM, 1600 nM and 2000 nM, respectively.

(Values after ChEMBL document CHEMBL1149639, “Anti-tumor agents 255: novel glycyrrhetinic acid-dehydrozingerone conjugates as cytotoxic agents” (2007).)
